Reference: ChEMBL document CHEMBL1121468, “Synthesis and blood pressure lowering activity of 3-(substituted-amino)-1,2,4-benzothiadiazine 1-oxide derivatives” (1980)
Active and inactive are the calls of the source. The rule behind the calls is not given here.

Tests used:
Oryctolagus cuniculus [1] = assay: Minimum effective dose level to give significant blood pressure lowering effect in normotensive rabbits after administering intravenously; assay type: functional; conditions: iv; for minimal effective dose: read-out: MED
Procedure, shortened: (§1)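 Conscious rabbits held in a stock. After 30 min, a 30-min control recording was taken, then drug was given into an ear vein and recording continued for 120 min. Mean arterial pressure (electrically damped) and heart rate were averaged at 10-min intervals over 120 min. The dose was adjusted to the minimum giving p < 0.05 lowering; in practice a ≥10 mmHg mean fall was significant. Vehicle: saline with 2% Emulphor EL-620.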

Rattus norvegicus [2] = assay: Percentage blood pressure lowering in spontaneously hypertensive rats within 3 hr of intraperitoneal administration at 50 mg/kg; assay type: functional
Procedure, shortened: (§2)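 Male Wistar/Kyoto SHR, about 6 months old, 300–400 g, housed four per cage with chow and water ad libitum. Drug given ip as a suspension in saline with 2% Emulphor EL-620. Systolic pressure was measured indirectly, mostly with photoelectric sensors at 25 °C, and earlier by a modified Friedman–Freed method with 30–45 s warming at 32 °C. Reported value: maximum % lowering within 3 h, mean ± SE.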

Rattus norvegicus [3] = assay: Percentage blood pressure lowering in spontaneously hypertensive rats within 3 hr of intraperitoneal administration at 1.0 mg/kg; assay type: functional; procedure, shortened: as §2
Rattus norvegicus [4] = assay: Percentage blood pressure lowering in spontaneously hypertensive rats within 3 hr of intraperitoneal administration at 50 mg/kg; Not statistically significant; assay type: functional; procedure, shortened: as §2
Rattus norvegicus [5] = assay: Percentage blood pressure lowering in spontaneously hypertensive rats within 3 hr of intraperitoneal administration at 10 mg/kg; assay type: functional; procedure, shortened: as §2
Rattus norvegicus [6] = assay: Percentage blood pressure lowering in spontaneously hypertensive rats within 3 hr of intraperitoneal administration at 20 mg/kg; Not statistically significant; assay type: functional; procedure, shortened: as §2
Rattus norvegicus [7] = assay: Percentage blood pressure lowering in spontaneously hypertensive rats within 3 hr of intraperitoneal administration at 0.5 mg/kg; assay type: functional; procedure, shortened: as §2
Oryctolagus cuniculus [8] = assay: Mean blood pressure lowering in normotensive rabbits over 2 h of intravenous administration at 0.008 mg/kg
Oryctolagus cuniculus [9] = assay: Mean blood pressure lowering in normotensive rabbits over 2 hr of intravenous administration at 0.125 mg/kg
Rattus norvegicus [10] = assay: Percentage blood pressure lowering in spontaneously hypertensive rats within 3 hr of intraperitoneal administration at 25 mg/kg; assay type: functional; procedure, shortened: as §2
Rattus norvegicus [11] = assay: Percentage blood pressure lowering in spontaneously hypertensive rats within 3 hr of intraperitoneal administration at 2 mg/kg; assay type: functional; procedure, shortened: as §2
Oryctolagus cuniculus [12] = assay: Minimum effective dose level to give significant blood pressure lowering effect in normotensive rabbits after administering intravenously; NA denotes not active at 2.5 mg/kg; assay type: functional, organism-based; set-up: dose 2.5 mg/kg; procedure, shortened: as §1
Rattus norvegicus [13] = assay: Percentage blood pressure lowering in spontaneously hypertensive rats within 3 hr of intraperitoneal administration at 20 mg/kg; assay type: functional; procedure, shortened: as §2
Rattus norvegicus [14] = assay: Percentage blood pressure lowering in spontaneously hypertensive rats within 3 hr of intraperitoneal administration at 5 mg/kg; assay type: functional; procedure, shortened: as §2

Row | SMILES | minimal effective dose (Oryctolagus cuniculus [1]) [mg/kg] | BP decrease (Rattus norvegicus [2]) [%] | other results
1 | COc1cc2c(cc1OC)S(=O)(c1ccccc1)=NC(N1CCN(C(=O)c3ccco3)CC1)=N2.Cl (configuration not stated) | 1.25 | 26.1 | –
2 | CCS1(=O)=NC(N2CCN(C(=O)c3ccco3)CC2)=Nc2cc(OC)c(OC)cc21.Cl (configuration not stated) | 2.5 | 18.2 | –
3 | COc1cc2c(cc1OC)S(C)(=O)=NC(N1CCN(C(=O)c3nnc(SC)o3)CC1)=N2.Cl (configuration not stated) | 0.2 | – | BP decrease (Rattus norvegicus [3]): 14%
4 | COc1cc2c(cc1OC)S(C)(=O)=NC(N1CCC(C#N)(c3ccccc3)CC1)=N2.Cl (configuration not stated) | – | – | BP decrease (Rattus norvegicus [4]): 1.6%
5 | COc1cc2c(cc1OC)S(C)(=O)=NC(N1CCC(C(O)c3ccccc3)CC1)=N2.Cl (configuration not stated) | 0.008 | – | BP decrease (Rattus norvegicus [5]): 40.9%
6 | COc1cc2c(cc1OC)S(C)(=O)=NC(N1CCCCC1)=N2.Cl (configuration not stated) | 1.25 | – | BP decrease (Rattus norvegicus [4]): 17.1%
7 | CCOc1cc2c(cc1OCC)S(C)(=O)=NC(N1CCN(C(=O)c3ccco3)CC1)=N2.Cl (configuration not stated) | 2.5 | 16.4 | –
8 | COc1cc2c(cc1OC)S(C)(=O)=NC(NCc1ccccc1)=N2.Cl (configuration not stated) | 1.25 | 28.9 | –
9 | COc1cc2c(cc1OC)S(C)(=O)=NC(N1CCCN(C(=O)c3ccco3)CC1)=N2.Cl (configuration not stated) | 1.25 | – | BP decrease (Rattus norvegicus [6]): -1%
10 | COc1cc2c(cc1OC)S(C)(=O)=NC(N1CCC(c3ccccc3)CC1)=N2.Cl (configuration not stated) | 0.16 | 30.2 | –
11 | CNC1=Nc2cc(OC)c(OC)cc2S(C)(=O)=N1.Cl (configuration not stated) | 0.16 | – | BP decrease (Rattus norvegicus [4]): 11.3%
12 | COc1cc2c(cc1OC)S(C)(=O)=NC(N1CCN(Cc3ccccc3)CC1)=N2.Cl.Cl (configuration not stated) | 2.5 | 32.9 | –
13 | COc1cc2c(cc1OC)S(C)(=O)=NC(NC(C)C)=N2.Cl (configuration not stated) | 2.5 | 17.7 | –
14 | COc1cc2c(cc1OC)S(C)(=O)=NC(N1CCN(C(=O)c3ccco3)CC1)=N2.Cl (configuration not stated) | – | – | BP decrease (Rattus norvegicus [7]): 28.8%; BP decrease (Oryctolagus cuniculus [8]): 11.9 mmHg; BP decrease (Oryctolagus cuniculus [9]): 24.8 mmHg
15 | COc1cc2c(cc1OC)S(C)(=O)=NC(N(C)C)=N2.Cl (configuration not stated) | 0.125 | 24.8 | –
16 | COc1cc2c(cc1OC)S(C)(=O)=NC(N1CCN(c3ccccc3)CC1)=N2.Cl.Cl (configuration not stated) | 0.625 | – | BP decrease (Rattus norvegicus [10]): 30.8%
17 | COc1cc2c(cc1OC)S(=O)(C(C)C)=NC(N1CCN(C(=O)c3ccco3)CC1)=N2.Cl (configuration not stated) | – | 34.3 | –
18 | COc1cc2c(cc1OC)S(C)(=O)=NC(N1CCN(C)CC1)=N2.Cl.Cl (configuration not stated) | 5 | 19.7 | –
19 | COc1cc2c(cc1OC)S(C)(=O)=NC(Nc1ccccc1)=N2.Cl (configuration not stated) | 1 | 19.9 | –
20 | COc1cc2c(c(OC)c1OC)S(C)(=O)=NC(N1CCN(C(=O)c3ccco3)CC1)=N2.Cl (configuration not stated) | 0.04 | 20.6 | –
21 | COc1cc2c(cc1OC)S(C)(=O)=NC(N1CCC(C(=O)c3ccccc3)CC1)=N2.Cl (configuration not stated) | – | – | BP decrease (Rattus norvegicus [11]): 25.8%
22 | COc1cc2c(cc1OC)S(C)(=O)=NC(N1CCN(C(=O)c3ccccc3)CC1)=N2.Cl (configuration not stated) | 0.312 | 25.5 | –
23 | CCN(CC)C1=Nc2cc(OC)c(OC)cc2S(C)(=O)=N1.Cl (configuration not stated) | 0.04 | – | BP decrease (Rattus norvegicus [11]): 37.3%
24 | CS1(=O)=NC(N2CCN(C(=O)c3ccco3)CC2)=Nc2cc3c(cc21)OCO3.Cl (configuration not stated) | – | 18.2 | BP decrease (Oryctolagus cuniculus [12]): inactive
25 | COc1cc2c(cc1OC)S(C)(=O)=NC(N1CCC(O)(c3ccccc3)CC1)=N2.Cl (configuration not stated) | – | 21.4 | –
26 | COc1cc2c(cc1OC)S(C)(=O)=NC(N1CCC(n3c(O)nc4ccccc43)CC1)=N2.Cl (configuration not stated) | 2.5 | 22.5 | –
27 | COc1cc2c(cc1OC)S(C)(=O)=NC(N1CCC(OC(C)=O)CC1)=N2.Cl (configuration not stated) | 0.25 | – | BP decrease (Rattus norvegicus [13]): 43%
28 | COc1cc2nc(N3CCN(C(=O)c4ccco4)CC3)nc(N)c2cc1OC.Cl [PRAZOSIN HYDROCHLORIDE] | – | – | BP decrease (Rattus norvegicus [7]): 14.7%; MED (Oryctolagus cuniculus [1]): 0.025 mg/kg
29 | COc1cc2c(cc1OC)S(C)(=O)=NC(N1CCC(O)CC1)=N2.Cl (configuration not stated) | 0.625 | – | BP decrease (Rattus norvegicus [14]): 56.9%
30 | COc1cc2c(cc1OC)S(C)(=O)=NC(N1CCNCC1)=N2.Cl.Cl (configuration not stated) | 10 | – | BP decrease (Rattus norvegicus [4]): 9.1%
